# ERp5 block – inhibitors of ERp5-driven insulin aggregation, primary screen, biochemical, turbidity, absorbance 650 nm, single point. 90 min. Protein disulfide-isomerase A6 (Homo sapiens), Q15084. 350,000 compounds, 0.05% hits. inhibition, % at 9.99 µM;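 active means mean replicate inhibition above about 25%, with every replicate also reaching it, limit read from the data, passing the limit was not always enough; inconclusive means only one of those two criteria met; inactive means neither criterion met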
# DENV2 CPE – inhibitors of DENV2 cytopathic effect, primary screen, cell-based, plate reader, single concentration; CPE inhibition, % at 9.99 µM; 350,000 compounds, 1.7% hits; DENV2-infected cells, cytopathic effect rescue; in the data active means CPE inhibition above about 20%, passing the limit was not always enough; inconclusive means no clear call, values can overlap the other calls; tested in BHK-21 cells;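 further: 0% = median of neutral control wells and 100% = median of positive control wells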
# F508del corr – F508del CFTR correction, initial screen, CFBE line, single point; activity (quench increase), % at 7.58 µM; CFBE cells, YFP halide quenching; stimulated with forskolin plus potentiator P3; % fluorescence drop versus neutral controls; 350,000 compounds, 0.36% hits; AID 720511, 2013;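 active means mean added fluorescence quench of at least 8% versus neutral control, with both replicates also reaching 8%; inconclusive means only one of the mean or replicate conditions met; inactive means mean below 8% and not both replicates reaching 8%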;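 further: cells transiently co-express mutant CFTR-F508del with the halide-sensitive YFP; corrector assay measuring rescue of mutant channel to the surface after 24 h compound exposure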
# PDI turbidity – inhibitors of human PDI, primary screen, biochemical, turbidity, single point, plate reader; 350,000 compounds, 0.052% hits; PDI insulin aggregation turbidity, A650, 90 min; inhibition, % at 10 µM; Protein disulfide-isomerase (Homo sapiens), P07237;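 active means mean inhibition across replicates of 30% or more, whatever share of single replicates reach that level; inconclusive means mean inhibition below 30% while every single replicate reaches 30%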
# Target sequence (P07237 whole entry, looked up): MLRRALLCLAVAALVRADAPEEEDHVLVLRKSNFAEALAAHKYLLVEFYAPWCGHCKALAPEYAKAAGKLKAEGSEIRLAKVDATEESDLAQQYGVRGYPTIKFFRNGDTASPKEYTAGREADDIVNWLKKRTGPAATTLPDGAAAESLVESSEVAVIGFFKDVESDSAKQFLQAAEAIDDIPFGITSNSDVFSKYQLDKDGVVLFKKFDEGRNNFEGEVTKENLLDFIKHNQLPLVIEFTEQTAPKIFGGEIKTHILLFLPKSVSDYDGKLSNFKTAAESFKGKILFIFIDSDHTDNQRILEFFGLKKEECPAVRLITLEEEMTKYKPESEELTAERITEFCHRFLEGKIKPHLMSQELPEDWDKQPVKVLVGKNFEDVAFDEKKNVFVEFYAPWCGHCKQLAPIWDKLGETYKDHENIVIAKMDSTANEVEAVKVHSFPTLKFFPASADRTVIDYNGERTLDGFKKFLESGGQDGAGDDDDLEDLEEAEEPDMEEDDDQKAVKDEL
# Cneo AK release – Cryptococcus neoformans cell lysis inducers, primary screen, AK release luminescence, single concentration; C. neoformans lysis, adenylate kinase release luminescence, 4 h; normalised: neutral wells 0, clomiphene wells 100; lysis activity, % at 15 µM; 360,000 compounds, 0.2% hits; AID 651654, 2012;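 active means mean lysis activity across replicates of at least 80%, whatever share of replicates individually reach that level; inactive means mean lysis activity below 80%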
#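 Signal: Adenylate kinase release luminescence | Assay system: Log-phase Cryptococcus neoformans yeast cells | Input: Cells at 5 × 10^6 per mL | Buffer or medium: Fresh YPD growth medium | Compound: Single dose | Schedule: Static 4 h at 37 °C with compound, 1 h detection | Controls: Clomiphene | Read-out: Luminescence rise reflecting yeast cell lysis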
# Statin myotox sup – suppressors of statin myotoxicity in C2C12 myotubes, primary screen, cell-based, single point, plate reader | 330,000 compounds, 0.78% hits | C2C12 myotubes + simvastatin, ATP luminescence, 48 h; scaled: DMSO 0, geranylgeraniol control 100 | rescue of ATP level, % at 7.49 µM;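 active means mean ATP rescue above about 67%, or every replicate alone reaching that limit, limit read from the data, passing the limit was not always enough; inconclusive means no clear call, values can overlap the other calls; inactive means mean under the limit and some replicate under it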;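 further: myotubes were challenged with 10 µM simvastatin during compound exposure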
# An asterisk follows results filed as active; ? = inconclusive; nt = not tested or not shown; ! = not confirmed by another sample. In the library only some 2.3% were active in any assay of this set; here they are far more common.
SMILES,ERp5 block,DENV2 CPE,F508del corr,PDI turbidity,Cneo AK release,Statin myotox sup
C[C@H](CO)N1C[C@H](C)[C@@H](CN(C)Cc2ccc3c(c2)OCO3)OCCCC[C@H](C)Oc2ccc(NC(=O)NC3CCCCC3)cc2C1=O,-1,1,-2,nt,-2,nt
COc1cc(CNc2ncnc3c2ncn3[C@H]2CN(Cc3cccc4ccccc34)C[C@@H](CO)O2)cc(OC)c1OC,-1,6,0,17,0,166*
COc1ccc(S(=O)(=O)NNC(=O)c2sccc2-n2cccc2)cc1,0,-3,0,2,-1,96*
CCOCCc1nnc(NC(=O)C(CC)c2ccccc2)s1 (stereo not given),nt,nt,nt,3,1,116*
CCOc1ccc2c(c1)C(C)=CC(C)(C)N2S(=O)(=O)c1ccc(F)cc1,4,0,10*,2,4,-24
C[C@H]1CN([C@@H](C)CO)C(=O)c2cc(NC(=O)Cn3cnnn3)ccc2O[C@H]1CN(C)C,-7,-5,0,nt,-1,-3
CCOC(=O)c1c(-c2ccc(-c3ccccc3)cc2)csc1NC(=O)CNCCN(C)C,2,17,0,0,85*,-7
Cc1cc(Cn2nc(C(=O)NCC3CC3)cc2-c2ccccc2)on1,0,22*,2,6,0,8
COc1ccc(NC(=O)N(C)C[C@H]2OCCCC[C@H](C)Oc3ccc(NS(=O)(=O)c4cn(C)cn4)cc3C(=O)N([C@@H](C)CO)C[C@H]2C)cc1,11,?,-1,nt,-3,nt
COc1ccc(Cl)cc1C(=O)NC(=S)Nc1ccccc1N1CCOCC1,1,14,-2,-4,-9,-4
CCC(=O)N(C)C[C@@H]1Oc2cc(-c3ccccc3OC)ccc2S(=O)(=O)N([C@@H](C)CO)C[C@H]1C,-6,2,3,nt,1,-43
CNC[C@H]1OCCCC[C@@H](C)Oc2ccc(NS(=O)(=O)c3ccc(C)cc3)cc2C(=O)N([C@H](C)CO)C[C@@H]1C,-1,30*,-3,nt,-4,34
Cc1cccc(N(C)c2cc(C)nc3nc(C)nn23)c1,-1,29*,0,nt,2,5
CO[C@H]1CC[C@@H]2CCN(C)C(=O)[C@@H](C)[C@H](OC)CN(C)C(=O)c3cc(C#N)ccc3OC[C@@H]1O2,-3,-1,1,nt,13,4
C=CCNc1ncnc2c1ncn2[C@H]1CN(Cc2cccc3ccccc23)C[C@@H](CO)O1,-5,-6,-3,39*,2,-4
CC(OC(=O)c1ccccc1NCCO)C(=O)NC1CCCCC1C (stereo not given),1,69*,-4,3,3,-2
COc1ccc(NC(=O)N(C)C[C@@H]2Oc3ccc(NC(=O)NC(C)C)cc3C(=O)N([C@@H](C)CO)C[C@H]2C)cc1,-2,-1,1,nt,-3,6
O=C(c1cccc(F)c1)N1CC2(C1)[C@H](c1ccccc1)[C@H](CO)N2C(=O)C1CCCC1,1,18,-3,nt,nt,nt
C/C=C/c1cnc2c(c1)C(=O)N([C@H](C)CO)C[C@H](C)[C@H](CN(C)S(=O)(=O)c1ccccc1)O2,2,79*,2,nt,-4,12
COc1ccc(NC(=O)N(C)C[C@H]2OCc3ccccc3-c3c(n(C)c4ccccc34)C(=O)N([C@H](C)CO)C[C@@H]2C)cc1,-4,-2,-1,nt,111*,nt
C[C@H]1CN([C@@H](C)CO)C(=O)c2cc(NC(=O)Nc3ccc(C(F)(F)F)cc3)ccc2O[C@H]1CN(C)Cc1ccc(C(=O)Nc2ccccc2N)cc1,-1,-6,-3,nt,nt,nt
Oc1ccc2ccccc2c1/C=C/c1ccc2c(Br)cc(Br)c(O)c2n1,-1,-9,13*,1,nt,nt
CCN(CC(=O)Nc1c(F)cccc1F)C(=O)C1CCN(S(=O)(=O)c2ccc(F)cc2)CC1,5,28*,-7,-2,1,-11
CC(C)CCn1nnnc1C(c1ccccc1)N1CCN(C)CC1 (stereo not given),nt,nt,nt,1,-2,-15
O=C(N[C@H]1CC[C@H](CCn2cc(C3(O)CCCC3)nn2)O[C@H]1CO)C1CCCC1,-1,10,0,nt,1,5
SMILES,ERp5 block,DENV2 CPE,F508del corr,PDI turbidity,Cneo AK release,Statin myotox sup
CCN1CCN(C(=O)c2ccc(CN(c3ccccc3)S(=O)(=O)c3ccccc3)cc2)CC1,-2,nt,nt,8,-1,nt
CCOC(=O)C1=C(C)N=C2SC(C)C(=O)N2C1c1ccccc1 (stereo not given),-3,-9,-3,-4,-1,13
COc1cccc(-c2ccc([C@H]3[C@@H](CO)N(C(C)=O)C34CN(C(C)=O)C4)cc2)c1,3,0,-1,nt,nt,nt
C[C@@H]1CN([C@H](C)CO)S(=O)(=O)c2ccc(C#CCN(C)C)cc2O[C@@H]1CN(C)Cc1ccc(F)cc1,2,-3,-1,nt,42,0
COc1ccccc1CNC(=O)C[C@@H]1CC[C@H]2[C@@H](COC[C@H](O)CN2Cc2ccccc2)O1,-5,-3,-2,nt,1,2
COc1ccc(CN(C)C[C@H]2OCCCC[C@H](C)Oc3ccc(NC(=O)Cc4ccccc4)cc3C(=O)N([C@H](C)CO)C[C@H]2C)cc1,nt,8,1,nt,-1,nt
CC(C)C#Cc1ccc([C@@H]2[C@@H](CO)N3C(=O)CN(S(=O)(=O)c4ccccc4)C[C@@H]23)cc1,1,-2,12*,nt,nt,nt
CCOC(=O)[C@H]1[C@H]2COc3ccc(Br)cc3[C@@H]2N2C(=O)CN(Cc3ccco3)C(=O)[C@@]12C,0,50*,2,14,-2,-2
Cc1cc(NC(=O)c2ccccc2Cl)c(C(C)C)cc1O,nt,nt,nt,6,1,3
C[C@H]1CN([C@@H](C)CO)C(=O)c2cc(Br)cnc2O[C@H]1CN(C)C(=O)Nc1ccc(F)cc1,-5,-1,nt,nt,-1,16
Cc1cccc(NC(=O)c2cc(Cl)nc3ccccc23)c1,nt,nt,nt,-4,0,93*
COc1ccc(CN(C)C[C@@H]2OCCCC[C@@H](C)Oc3ccc(NC(=O)c4ccncc4)cc3C(=O)N([C@@H](C)CO)C[C@@H]2C)cc1,-2,8,0,nt,-4,nt
COc1cc(C)ccc1OCCCOc1cc(C)ccc1Cl,nt,nt,nt,-5,-2,156*

# From PubChem
